Laboratory results published in ChEMBL document CHEMBL3596136, “Design, synthesis and biological evaluation of paralleled Aza resveratrol-chalcone compounds as potential anti-inflammatory agents for the treatment of acute lung injury” (Bioorg Med Chem Lett, 2015).
Active and inactive are the calls of the source. The rule behind the calls is not given here.

Key:
RAW264.7 [1] = test: Anti-inflammatory activity in mouse RAW264.7 cells assessed as inhibition of LPS-induced IL6 production at 10 mM pre-incubated for 10 mins before LPS stimulation for 24 hrs by ELISA method; type: functional, cell-based; details: in the assay text read “pre-incubated for 30 mins” for “pre-incubated for 10 mins”
In short: (§1)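 RAW 264.7 macrophages pretreated with compound for 30 min, then stimulated with LPS for 24 h. TNF-α and IL-6 in culture medium measured by ELISA and normalized to total protein. Expressed as percent of LPS group; mean ± SEM of 3 independent experiments.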

RAW264.7 [2] = test: Anti-inflammatory activity in mouse RAW264.7 cells assessed as inhibition of LPS-induced TNFalpha production at 10 mM pre-incubated for 10 mins before LPS stimulation for 24 hrs by ELISA method; type: functional, cell-based; details: in the assay text read “pre-incubated for 30 mins” for “pre-incubated for 10 mins”; in short: as §1
BEAS-2B [3] = test: Anti-inflammatory activity in human BEAS2B cells assessed as LPS-induced IL6 mRNA expression incubated for 6 hrs by RT-qPCR method; type: functional, cell-based
In short: (§2)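 Beas-2B cells exposed to LPS (1.0 µg/mL) for 6 h, with or without compound. IL-1β, IL-6, IL-33 and TNF-α mRNA quantified by RT-qPCR. Results expressed as percent of LPS control.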

Mus musculus [4] = test: Anti-inflammatory activity in C57BL/6 mouse model of LPS-induced acute lung injury assessed as reduction in lung wet/dryweight ratio at 20 mg/kg for 1 week dosed before LPS instillation for 6 hrs; type: functional, organism-based
In short: (§3)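 ALI model in mice: one-week pretreatment at 20 mg/kg, then intratracheal LPS instillation (5 mg/kg). After 6 h, animals anaesthetized and killed. Lung wet/dry weight ratio determined. Total cell count and total protein concentration measured in bronchoalveolar lavage fluid.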

RAW264.7 [5] = test: Anti-inflammatory activity in mouse RAW264.7 cells assessed as inhibition of LPS-induced IL6 production pre-incubated for 30 mins before LPS stimulation for 24 hrs by ELISA method
RAW264.7 [6] = test: Anti-inflammatory activity in mouse RAW264.7 cells assessed as inhibition of LPS-induced IL6 production pre-incubated for 10 mins before LPS stimulation for 24 hrs by ELISA method; type: functional, cell-based; details: in the assay text read “pre-incubated for 30 mins” for “pre-incubated for 10 mins”
In short: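 RAW 264.7 macrophages pretreated for 30 min at 1, 2.5, 5 and 10 µM, then given LPS (0.5 µg/mL) for 24 h. IL-6 in medium measured by ELISA, normalized to total protein, and expressed as percent of LPS. Concentration-response used for IC50; 3 independent experiments.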

Mus musculus [7] = test: Anti-inflammatory activity in C57BL/6 mouse model of LPS-induced acute lung injury assessed as reduction in TNFalpha level in bronchoalveolar lavage fluid at 20 mg/kg for 1 week dosed before LPS instillation for 6 hrs; type: functional, organism-based
In short: (§4)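 LPS-induced ALI in mice. Pretreatment at 20 mg/kg for one week, then intratracheal LPS (5 mg/kg). Animals killed 6 h later. BALF and serum collected and TNF-α measured in each.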

BEAS-2B [8] = test: Anti-inflammatory activity in human BEAS2B cells assessed as LPS-induced TNFalpha mRNA expression incubated for 6 hrs by RT-qPCR method; type: functional, cell-based; in short: as §2
Mus musculus [9] = test: Anti-inflammatory activity in C57BL/6 mouse model of LPS-induced acute lung injury assessed as reduction in total cel count at 20 mg/kg for 1 week dosed before LPS instillation for 6 hrs; type: functional, organism-based; in short: as §3
Mus musculus [10] = organism: Mus musculus; test: Anti-inflammatory activity in C57BL/6 mouse model of LPS-induced acute lung injury assessed as reduction in lung airspace inflammation […] by hematoxylin and eosin staining method; type: functional, organism-based
In short: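 Lung tissue taken 6 h after tracheal LPS instillation (5 mg/kg) in mice given or not given treatment. Sections stained with hematoxylin and eosin and examined by light microscopy for inflammatory cell infiltration, interstitial edema and alveolar septal thickening.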

Mus musculus [11] = test: Anti-inflammatory activity in C57BL/6 mouse model of LPS-induced acute lung injury assessed as reduction in lung CD68-stained macrophages level at 20 mg/kg for 1 week dosed before LPS instillation for 6 hrs by immunohistochemistry method; type: functional, organism-based
In short: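 Lung sections from mice killed 6 h after intratracheal LPS, with or without pretreatment. Macrophages detected by immunohistochemistry for the marker CD68.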

BEAS-2B [12] = test: Anti-inflammatory activity in human BEAS2B cells assessed as LPS-induced IL33 mRNA expression incubated for 6 hrs by RT-qPCR method; type: functional, cell-based; in short: as §2
[13] = Toxicity against human HL7702 cells assessed as reduction in cell survival at 10 uM incubated for 24 hrs by MTT assay; type: cell-based; details: l02, 24 h
In short: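 HL-7702 normal hepatic cells treated at 10 µM for 24 h. Viability measured by MTT.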

BEAS-2B [14] = test: Anti-inflammatory activity in human BEAS2B cells assessed as LPS-induced IL-1beta mRNA expression incubated for 6 hrs by RT-qPCR method; type: functional, cell-based; in short: as §2
Mus musculus [15] = test: Anti-inflammatory activity in C57BL/6 mouse model of LPS-induced acute lung injury assessed as reduction in protein level in bronchoalveolar lavage fluid at 20 mg/kg for 1 week dosed before LPS instillation for 6 hrs by BCA protein assay; type: functional, organism-based; in short: as §3
Mus musculus [16] = test: Anti-inflammatory activity in C57BL/6 mouse model of LPS-induced acute lung injury assessed as reduction in serum TNFalpha level at 20 mg/kg for 1 week dosed before LPS instillation for 6 hrs; type: functional, organism-based; in short: as §4

Row | Structure (SMILES) | inhibition (RAW264.7 [1]) | inhibition (RAW264.7 [2]) | further results
1 | COc1ccc(C(=O)/C=C/c2cc(OC)c(OC)c(OC)c2)cc1/N=C/c1cc2c(cc1Br)OCO2 | Active |  | 
2 | COc1ccc(C(=O)/C=C/c2ccc(Br)cc2)cc1/N=C/c1cccc(OC)c1O | Active | Active | 
3 | COc1ccc(C(=O)/C=C/c2ccccc2C(F)(F)F)cc1/N=C/c1cccc(OC)c1O | Active | Active | 
4 | COc1ccc(C(=O)/C=C/c2ccc3ccccc3c2)cc1/N=C/c1cccc(OC)c1O | Active |  | 
5 | COc1ccc(C(=O)/C=C/c2ccccc2Br)cc1/N=C/c1cccc(OC)c1O | Active | Active | 
6 | COc1ccccc1/C=C/C(=O)c1ccc(OC)c(/N=C/c2cccc(OC)c2O)c1 | Active | Active | 
7 | COc1ccc(C(=O)/C=C/c2cc(OC)c(OC)c(OC)c2)cc1/N=C/c1cccc(O)c1O | Active | Active | inhibition (BEAS-2B [3]): Active; inhibition (Mus musculus [4]): Active; IC50 (RAW264.7 [5]): 1.8 µM; inhibition (RAW264.7 [6]): Dose-dependent effect; inhibition (Mus musculus [7]): Active; inhibition (BEAS-2B [8]): Active; inhibition (Mus musculus [9]): Active; inhibition (Mus musculus [10]): Active; inhibition (Mus musculus [11]): Active; inhibition (BEAS-2B [12]): Active; Activity [13]: Non-toxic; inhibition (BEAS-2B [14]): Active; inhibition (Mus musculus [15]): Active; inhibition (Mus musculus [16]): Active
8 | COc1ccc(Br)c(/C=N/c2cc(C(=O)/C=C/c3cc(OC)c(OC)c(OC)c3)ccc2OC)c1 | Active |  | 
9 | COc1ccc(C(=O)/C=C/c2cccc(Br)c2)cc1/N=C/c1cccc(OC)c1O | Active | Active | 
10 | COc1ccc(C(=O)/C=C/c2cc(OC)c(OC)c(OC)c2)cc1/N=C/c1ccc(O)c(Br)c1 | Active | Active | IC50 (RAW264.7 [5]): 3.6 µM; inhibition (RAW264.7 [6]): Dose-dependent effect; Activity [13]: Non-toxic
11 | COc1ccc(C(=O)/C=C/c2ccc(OC)c(OC)c2)cc1/N=C/c1cccc(OC)c1O | Active |  | 
12 | COc1ccc(C(=O)/C=C/c2cc(OC)c(OC)c(OC)c2)cc1/N=C/c1cccc(OC)c1O | Active | Active | IC50 (RAW264.7 [6]): 2.8 µM; inhibition (RAW264.7 [6]): Dose-dependent effect; Activity [13]: Non-toxic
13 | COc1ccc(C(=O)/C=C/c2ccc(C(F)(F)F)cc2)cc1/N=C/c1cccc(OC)c1O | Active | Active | 
14 | Oc1ccc(/C=C/c2cc(O)cc(O)c2)cc1 | Active | Active | inhibition (Mus musculus [11]): Active; inhibition (Mus musculus [16]): Active
15 | COc1cc(OC)c(/C=C/C(=O)c2ccc(OC)c(/N=C/c3cccc(OC)c3O)c2)c(OC)c1 | Active |  | 
16 | COc1ccc(C(=O)/C=C/c2cc(OC)c(OC)c(OC)c2)cc1/N=C/c1ccc(Cl)cc1Cl | Active |  | 
17 | COc1ccc(C(=O)/C=C/c2cc(OC)c(OC)c(OC)c2)cc1/N=C/c1ccc(O)cc1O | Active |  | 
18 | CCN(CC)c1ccc(/C=N/c2cc(C(=O)/C=C/c3cc(OC)c(OC)c(OC)c3)ccc2OC)c(O)c1 | Active |  | 
19 | COc1ccc(C(=O)/C=C/c2cc(OC)c(OC)c(OC)c2)cc1/N=C/c1ccccc1Br | Active | Active | IC50 (RAW264.7 [5]): 4.8 µM; inhibition (RAW264.7 [6]): Dose-dependent effect; Activity [13]: Non-toxic
20 | COc1ccc(C(=O)/C=C/c2cc(OC)c(OC)c(OC)c2)cc1/N=C/c1ccccc1O | Active |  | IC50 (RAW264.7 [5]): 3.6 µM; inhibition (RAW264.7 [6]): Dose-dependent effect; Activity [13]: Non-toxic
